Measured values from the EternaBench riboswitch data.

Test system: MS2 coat protein
Test: apparent Kd, MS2 coat protein; higher = weaker binding; RNA-MaP array; FMN 200 µM where present
Outline: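 Two titrations, one without ligand and one with constant ligand, were run with SNAP-549-labelled MS2 coat protein from 0.7 or 1.5 nM, doubling to 3 µM. The targets were designs transcribed by stalled E. coli RNA polymerase on Illumina sequencing-chip clusters, in 100 mM Tris-HCl pH 7.5, 80 mM KCl, 4 mM MgCl2, BSA, DTT, yeast tRNA and Tween-20. The apparent Kd is the median of filtered per-cluster binding-curve fits, with green signal normalised to red-channel RNA signal and control-cluster median Fmax.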

[1] = designed as: OFF switch for flavin mononucleotide, no ligand
[2] = ligand present: flavin mononucleotide, designed as: OFF switch for flavin mononucleotide
[3] = designed as: ON switch for flavin mononucleotide, no ligand
[4] = ligand present: flavin mononucleotide, designed as: ON switch for flavin mononucleotide

| Sequence | apparent Kd [1] [nM] | apparent Kd [2] [nM] | apparent Kd [3] [nM] | apparent Kd [4] [nM] |
| --- | --- | --- | --- | --- |
| GUCAUGUUAGGAUAUCAAACAUGUGACUUCGGUCACUGUCCUGAGAAGGAACAUGAGGAUCACCCAUGUUGGAC | 17.8 | 47.4 | – | – |
| UCAGUAGAGUCAGGAUAUACGAAAGGCGAUCCAUACAUGAGGAUCACCCAUGUAGAAGGGACUCUACUGUAAGUCGGAAACGAC | 309 | 21.9 | – | – |
| AAAUGCCUGUCGAUGCUCGACAUGAGGAUCACCCAUGUACAGCAGGAUAUGCGGAACUAACUCGUGCAGAAGGGCUGUACCUAA | 102 | 144 | – | – |
| UCUAUGUAGAUUCAUCAAUACAGUAAGGAUAUGAGAUACAUGAGGAUCACCCAUGUGCAUGUGGAUUAGAAGGUACAAUUAACU | 293 | 188 | – | – |
| UUUGCAUUCCGAGGAUAUUCAUAUAAUAAAUAAACAUGAGGAUCACCCAUGUGGCGAUAGCCUAGGGAGAAGGCGGUUUGCUUU | – | – | 87.7 | 29.6 |
| GUGGUGAAUUAAGGAUAUCGAGUCUAGAUGUUAAACAUGAGGAUCACCCAUGUGGGUUGCGGUGUCGAGAAGGUAAUUUACGGG | – | – | 64.3 | 33.9 |
| AGCGUCGGCACAGGAUAUGAGAUGCCGGCAGACAUGAGGAUCACCCAUGUAAGCGAACCAGGCAGUCAGAAGGGUGAUCGACAA | – | – | 56.3 | 21.7 |
| AAAACUUCAGAGAAGGACCCAUCGGCGAGAUGGGUAGGAUAUCUGACUUGAGGUGUCCUGACAUGAGGAUCACCCAUGUAUAAA | 418 | 61.4 | – | – |
| GGAUAGGACAGAGGAUAUACGUGCUAGAGAUACUAGCAAAAUCUCCUCACAUGAGGAUCACCCAUGUAGAAGGCUGUCCUAUCG | 9.85 | 201 | – | – |
| GGAUUAAUAGUCCACAUGAGGAUCACCCAUGUAGUAUUUUGCAAGGAUAUGGUGGGACUUCGUGGCCAGAAGGUGUAAAGGAUC | – | – | 128 | 99.2 |
| UUGGUGUACGUAGGAUAUGUAGGAUAUUCCUACAUGAGGAUCACCCAUGUAUGCAUGGAAGAAGGACAGAAGGACGUGCACCAU | – | – | 203 | 14 |
| CCUGCACAUGAGGAUCACCCAUGUCAGGAUAUCUCGCCGCGAAGAGCAACACGGUAUUAGAGAAGGGACACGGG | 28.1 | 36.5 | – | – |
| UUAAUUAAUUAAUUAUACAUGAGGAUCACCCAUGUAAGUGAUCAGGAUAUCAGCUCGUGUAGAGCUGAGAAGGGAUACAUGUAA | – | – | 194 | 102 |
| AGGUAACAUGAGGAUCACCCAUGUCAGGAUAUCAGUAAGAUUAGAAUAGAGUAGAGGAUGAGAAGGGACUAUAU | 47 | 41.8 | – | – |
| AUGACCUCAGUCAGGAUAUCGGCGCGGUGACGACUCGAGAAGGGACAUGAGGAUCACCCAUGUCUCGAUUAUAG | 15.4 | 22.2 | – | – |
| AUGGUGACGUAGAAGGGUGACAUGAGGAUCACCCAUGUGCCGAUAUAUCUCGAGAUAUGUCGGCCACAGGAUAUACGUGCCAUC | – | – | 150 | 158 |
| GAUUUGUGACAAUUACAUGAGGAUCACCCAUGUUGUAGUAUGCAGGAUAUGUGGUAUAUUAUUUAACAGAAGGGCAAUAAUUUU | – | – | 98 | 46.4 |
| CCCAAGUCAGGAUAUGGAACACAGAGACAUCUCUGUGCCCACCAGAAGGGACAUGAGGAUCACCCAUGUGAUGA | 64.4 | 296 | – | – |
| ACCUUACAUGAGGAUCACCCAUGUCAGGAUAUCUCGGACAGCUGAAAACCAGCCGUCCAGAGAAGGGACGAGGA | 13.4 | 14.4 | – | – |
| ACAAGAUCAGGAUAUACAUGAGGAUCACCCAUGUUUAUCAAAAAGGGACUUUCUUUAUGUAGAAGGGAUCUUGU | 72.8 | 70.1 | – | – |
| UUUAUUUUGCAAGGAUAUGUUUAAUUUUAGUUUCCUUACACAUGAGGAUCACCCAUGUUAUACUUACAGAAGGUGCGUAAUUUU | 130 | 103 | – | – |
| UCAUGUUUAGAGGAUAUGAUUACUCUAGAGUGAUCAGAAGGCUAGACAUGAGGAUCACCCAUGUCAGAACAUGU | 34.4 | 24.8 | – | – |
| CGAUAACAUAGUUAUCCGUAACGGACAUGAGGAUCACCCAUGUAGGAUAUGUUACUCCACGAGUAACAGAAGGACAUGAGUCUU | 19.3 | 95.7 | – | – |
| UUUAUUUUUACAGGAUAUCAUCUAUAUAUCACAUGCACAUGUUUACAUGAGGAUCACCCAUGUUUUGAGAAGGGUAAUGAAACA | – | – | 79.6 | 59 |
| AGCUGGAGAGGAUAUACGUAAGUGAAAAAAGUCUGAUAACUACAUGAGGAUCACCCAUGUAGAAGGCUCUGGCA | 19.3 | 33.2 | – | – |
| AACAUGUCAGGAUAUGCAACAGGAGACUGACACGCGAGUGAGCAGAAGGGACAUGAGGAUCACCCAUGUUCAAA | 19.1 | 17.4 | – | – |
| GUAUCGUGAGGAUAUCUAGACUGACUUAGUACAUGUCAGCUGGAGAAGGCACAUGAGGAUCACCCAUGUGAUUA | 22.6 | 73.8 | – | – |
| CAGAAGUCAGGAUAUCCUGCUCGUCACUUGCGUGAUGAGUAGGAGAAGGGACAUGAGGAUCACCCAUGUAAAGC | 53.8 | 65.2 | – | – |

| Sequence | apparent Kd [1] [nM] | apparent Kd [2] [nM] | apparent Kd [3] [nM] | apparent Kd [4] [nM] |
| --- | --- | --- | --- | --- |
| CCUAAGGACACAGGAUAUAGCGUGGUGGCCGGACUCCAACAGCGAGCGGCGCUAGAAGGGUGACCACAUGAGGAUCACCCAUGU | – | – | 709 | 370 |
| GCAGAUCACGUGAGGAUAUCGUCUACCUCGGUAGUCGAGAAGGCACAUGAGGAUCACCCAUGUGAGUGUUCUGC | 20.1 | 19.5 | – | – |
| GGGUAACAUGAGGAUCACCCAUGUGAGGAUAUUCUAGGGAUGGAAGCUCGGCCGGCCAGGAGAAGGUACUAAAG | 44 | 48 | – | – |
| CAGGAUAGAGGAUAUACGUAGAUACAGAUUCAUGUAAUCCUACAUGAGGAUCACCCAUGUAGAAGGCUAUCCUG | 18 | 113 | – | – |
| GGAUUACAUGAGGAUCACCCAUGUGAGGAUAUCGAUGUCCCUAGCAGCGUGCGGGACUCGAGAAGGCACUUGGA | 47.5 | 248 | – | – |
| GGGCUCGGUGUGAGGAUAUUGGGUCUGAAAGGGCUCGAGAAGGCACAUGAGGAUCACCCAUGUAAGCUGGGUCU | 42.7 | 37.3 | – | – |
| AUAAUUUUAUUUUUCUAUUUCAUCAGAAGGCAUUACAUGAGGAUCACCCAUGUUUUGGAUAGUAAUGAGGAUAUGAUAUGGUUA | 10.2 | 18.6 | – | – |
| GUAGCAUACCGAGGAUAUUCAUACAAUAAAUAGACAUGAGGAUCACCCAUGUGGCGAAAGCCUUGGGAGAAGGCGGAAUGCUAC | – | – | 451 | 37.6 |
| UUGUUGUGUGUAGGAUAUGCAUAUUAUUAUUAUGCAGAAGGACAUGAGGAUCACCCAUGUAUAUUAUUAUUAUAUAUUAUAUAU | 31.1 | 36.6 | – | – |
| UUACUCAUGUAAGGAUAUGCAGCCGUUUCGGCUGCAGAAGGUACUAUAAUACAUGAGGAUCACCCAUGUCUUUUUAAAUUUUAC | – | – | 109 | 35.2 |
| GUCUGAUUGUAGAAGGUACUUAAUACUCAUGUAACAUGAGGAUCACCCAUGUAUCAACAAUAUUGUAAGGAUAUACAAAUCUCA | – | – | – | 222 |
| CUCUUGUGAGGAUAUCAGGUGUGCUAGCGUACUGGUACAUCUGAGAAGGCACAUGAGGAUCACCCAUGUUUCUU | 97.7 | 72.3 | – | – |
| AACAGCUCGUCAGGAUAUAUUAUCUUUUAAUGUAUUAAUGUACAUGAGGAUCACCCAUGUUGUUUGUAGAAGGGACGAGCUGAA | 8.88 | 9.34 | – | – |
| GGUACUCAAAGAGUACCAAUACGAACAUGAGGAUCACCCAUGUAGGAUAUUCUACUCAAAGAGUAGCAGAAGGACAUGUGCCUA | 10.8 | 13.1 | – | – |
| CGCUCUAUAUAUAAGGCAAGAAUCAGAAGGCGUUACAUGAGGAUCACCCAUGUUUUGUAUAGUAACGAGGAUAUGAUAUGAGCG | 15.3 | 15.1 | – | – |
| GACUACGAGGGAGGAUAUCCUCAUUAAAAUGGUGGAGAAGGCCCUCUACAUGAGGAUCACCCAUGUAUCGCUAUAGUCAGAAAU | – | – | 10.8 | 6.53 |
| GCACGACAUGUAGGAUAUCGAGCGCCGAGCGCUCGAGAAGGACAUGAGGAUCACCCAUGUAUUCUGAGUGAGCGAGGUCGUGCA | 45.7 | 393 | – | – |
| ACAUGAGACUUAGGAUAUGUUGUACCUACAUGUGACAUGAGGAUCACCCAUGUGGUAAGUAUGACACAGAAGGAAGAGAUAUGU | – | – | 21.4 | 19.9 |
| ACAGUUCUGCAAGGAUAUCGUCCUAGUUUGUUUCGAGAAGGUGCUUUAGUUUAUUCCUUUUGUUUACAUGAGGAUCACCCAUGU | 23.6 | 16.9 | – | – |
| GUAUCUCACUGAGGAUAUUUACGAUUAGUGUAGACAUGAGGAUCACCCAUGUGGCGUUAGUCACGGGAGAAGGCAGUGCGAUAC | – | – | 114 | 20 |
| GCCGAAAGUGUGAGGAUAUACCUAUGGAUACAUAGGUAGAAGGCACAUGAGGAUCACCCAUGUCCAAUAACGGC | 205 | 647 | – | – |
| GUUACAUGAGGAUCACCCAUGUAUGUGUGGGAGUAAGUGUCUUAGGAUAUCUAUUAUUUAAAUUAAGAGAAGGAAGAUUGUUGU | – | – | 123 | 137 |
| CCCAAACUUGGGCUUGGUGGUGCAUAGGAUAUCCUUGGACAUGAGGAUCACCCAUGUACAACUGUGGAGAAGGGUGCAGGACCU | – | – | 227 | 39.6 |
| GAAAACUGAGGAUAUACAUGAGGAUCACCCAUGUAGGUACGGCUUCUACAUUCGUCAUGUAGAAGGCAGUAUAA | 18.1 | 15.7 | – | – |
| UCCCGUGUGGAAGGAUAUAGGACGAGGUGGGACAUGAGGAUCACCCAUGUGCUAGAAGGUCCGCAGCCGAUUGGCUUUUACGUG | 9.2 | 28.1 | – | – |
| ACAAAUUAGUGAGGAUAUGCUAAAUUUAUAACAGCAGAAGGCACAAACCUCAAGACAUGAGGAUCACCCAUGUGGAAUAUAGAU | 68 | 139 | – | – |
| GAGGACUGUAAAUAAGUAGAAAUACAUGAGGAUCACCCAUGUAAGGAUAUCGUCAGGAAUACUGACGAGAAGGUACAUCAGUCC | 14.5 | 18.1 | – | – |
